Measurements: ChEMBL document CHEMBL3272325, “Structure-activity relationships of dimeric Catharanthus alkaloids. 1. Deacetylvinblastine amide (vindesine) sulfate” (J Med Chem, 1978)
Calls of active or inactive are those of the source. No cut-off for these calls is given here.

Columns and labels:
[1] = Acute toxicity in rat; type: organism-based; conditions: in vivo
B16 [2] = test: Antitumor activity against mouse B16 cells allografted in B6D2F1 mouse assessed as increase in life span at 0.389 mg/kg/day, ip administered on day 1, 5 and 9 measured for 56 days relative to untreated control; type: functional; conditions: route intraperitoneal
Procedure, shortened: (§1)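 Male B6D2F1 mice implanted ip on day 0 with 0.25 mL of a 20% (w/v) B16 melanoma brei. Alkaloid sulfate salts given ip on days 1, 5, 9 or on days 5, 9, 13, groups of 10, against 30 untreated controls. Read-outs: median survival time with range of individual deaths, and percent increase in life span, with survivors counted on day 56.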

B16 [3] = test: Antitumor activity against mouse B16 cells allografted in B6D2F1 mouse assessed as increase in life span at 0.389 mg/kg/day, ip administered on day 5, 9 and 13 measured for 56 days relative to untreated control; type: functional; conditions: route intraperitoneal; procedure, shortened: as §1
B16 [4] = test: Antitumor activity against mouse B16 cells allografted in B6D2F1 mouse assessed as mean survival time at 1.08 mg/kg/day, ip administered on day 5, 9 and 13 (reference value: 20.0 days); type: functional; conditions: route intraperitoneal; procedure, shortened: as §1
[5] = Antitumor activity against mouse P1534(J) cells allografted in mouse assessed as tumor growth inhibition at 0.35 mg/kg/day, ip administered from day 1 to day 9 relative to unreated control; type: functional; conditions: P1534J, route intraperitoneal, read-out: TGI
Procedure, shortened: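 P1534(J) leukemia implanted subcutaneously in mice; sulfate salts given ip on days 1-9. Read-out is percent inhibition of tumor growth versus untreated controls.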

P388 [6] = test: Antitumor activity against mouse P388 cells allografted in mouse assessed as increase in life span at 4 mg/kg/day, ip after 1 day; type: functional; conditions: 24 h, route intraperitoneal
Procedure, shortened: (§2)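 P388 ascites implanted ip in mice, 10 animals per group. Sulfate salts given ip either daily on days 1-9 or as a single dose on day 1. Median life span was calculated using all deaths and survivors. Percent increase in life span was taken over untreated controls. The highest nontoxic dose was noted.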

B16 [7] = test: Antitumor activity against mouse B16 cells allografted in B6D2F1 mouse assessed as increase in life span at 1.8 mg/kg/day, ip administered on day 1, 5 and 9 measured for 56 days relative to untreated control; type: functional; conditions: route intraperitoneal; procedure, shortened: as §1
[8] = Toxicity in ip dosed mouse allografted with mouse P1534(J) cells administered from day 1 to day 9; type: organism-based; conditions: in vivo, read-out: MNTD
Procedure, shortened: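 P1534(J) leukemia implanted subcutaneously in mice. Sulfate salts given ip daily on days 1-9. Read-out was percent inhibition of tumor growth relative to untreated controls. The highest nontoxic dose was recorded.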

B16 [9] = test: Antitumor activity against mouse B16 cells allografted in B6D2F1 mouse assessed as mean survival time at 1.8 mg/kg/day, ip administered on day 5, 9 and 13 (reference value: 20.0 days); type: functional; conditions: route intraperitoneal; procedure, shortened: as §1
[10] = Antitumor activity against mouse Ridgeway osteogenic sarcoma cells allografted in mouse at 0.1 to 0.35 mg/kg/day, ip; type: functional; conditions: route intraperitoneal
Procedure, shortened: (§3)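 Sulfate salts given ip on days 1-9 against ROS and GLS in mice; tumor growth scored as percent inhibition versus controls (+++ = 75-100%, ++ = 50-75%, ± = under 25%).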

B16 [11] = test: Antitumor activity against mouse B16 cells allografted in B6D2F1 mouse assessed as mean survival time at 3 mg/kg/day, ip administered on day 5, 9 and 13 (reference value: 20.0 days); type: functional; conditions: route intraperitoneal; procedure, shortened: as §1
B16 [12] = test: Antitumor activity against mouse B16 cells allografted in B6D2F1 mouse assessed as increase in life span at 0.648 mg/kg/day, ip administered on day 5, 9 and 13 measured for 56 days relative to untreated control; type: functional; conditions: route intraperitoneal; procedure, shortened: as §1
P388 [13] = test: Antitumor activity against mouse P388 cells allografted in mouse assessed as increase in life span at 0.4 mg/kg/day, ip administered from day 1 to day 9 relative to untreated control; type: functional; conditions: route intraperitoneal; procedure, shortened: as §2
B16 [14] = test: Antitumor activity against mouse B16 cells allografted in B6D2F1 mouse assessed as mean survival time at 1.08 mg/kg/day, ip administered on day 1, 5 and 9 (reference value: 20.0 days); type: functional; conditions: route intraperitoneal; procedure, shortened: as §1
[15] = Toxicity in ip dosed mouse allografted with mouse p388 cells administered from day 1 to day 9; type: organism-based; conditions: in vivo, read-out: MNTD; procedure, shortened: as §2
[16] = Toxicity in ip dosed mouse allografted with mouse p388 cells after 1 day; type: organism-based; conditions: in vivo, read-out: MNTD; procedure, shortened: as §2
B16 [17] = test: Antitumor activity against mouse B16 cells allografted in B6D2F1 mouse assessed as increase in life span at 1.08 mg/kg/day, ip administered on day 5, 9 and 13 measured for 56 days relative to untreated control; type: functional; conditions: route intraperitoneal; procedure, shortened: as §1
P388 [18] = test: Antitumor activity against mouse P388 cells allografted in mouse assessed as increase in life span at 0.6 mg/kg/day, ip administered from day 1 to day 9 relative to untreated control; type: functional; conditions: route intraperitoneal; procedure, shortened: as §2
P388 [19] = test: Antitumor activity against mouse P388 cells allografted in mouse assessed as increase in life span at 0.9 mg/kg/day, ip administered from day 1 to day 9 relative to untreated control; type: functional; conditions: route intraperitoneal; procedure, shortened: as §2
P388 [20] = test: Antitumor activity against mouse P388 cells allografted in mouse assessed as survival at 0.4 mg/kg/day administered from day 1 to day 9; type: functional, organism-based
Procedure, shortened: (§4)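 P388 ascites implanted ip in mice; sulfate salts dosed either daily or as a single dose on day 1, 10 animals per group. Survivors per total were recorded, median life span was calculated using all deaths and survivors, and percent increase of life span was reported.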

[21] = Antitumor activity against mouse Gardner lymphosarcoma cell allografted in mouse at 0.1 to 0.35 mg/kg/day, ip; type: functional; conditions: route intraperitoneal; procedure, shortened: as §3
P388 [22] = test: Antitumor activity against mouse P388 cells allografted in mouse assessed as survival at 2.7 mg/kg/day after 1 day; type: functional, organism-based; procedure, shortened: as §4
P388 [23] = test: Antitumor activity against mouse P388 cells allografted in mouse assessed as increase in life span at 6 mg/kg/day, ip after 1 day; type: functional; conditions: 24 h, route intraperitoneal; procedure, shortened: as §2
B16 [24] = test: Antitumor activity against mouse B16 cells allografted in B6D2F1 mouse assessed as increase in life span at 0.648 mg/kg/day, ip administered on day 1, 5 and 9 measured for 56 days relative to untreated control; type: functional; conditions: route intraperitoneal; procedure, shortened: as §1
B16 [25] = test: Antitumor activity against mouse B16 cells allografted in B6D2F1 mouse assessed as mean survival time at 0.389 mg/kg/day, ip administered on day 5, 9 and 13 (reference value: 20.0 days); type: functional; conditions: route intraperitoneal; procedure, shortened: as §1
B16 [26] = test: Antitumor activity against mouse B16 cells allografted in B6D2F1 mouse assessed as increase in life span at 3 mg/kg/day, ip administered on day 5, 9 and 13 measured for 56 days relative to untreated control; type: functional; conditions: route intraperitoneal; procedure, shortened: as §1
[27] = Acute toxicity in ip dosed mouse; type: organism-based; conditions: in vivo
B16 [28] = test: Antitumor activity against mouse B16 cells allografted in B6D2F1 mouse assessed as mean survival time at 0.389 mg/kg/day, ip administered on day 1, 5 and 9 (reference value: 20.0 days); type: functional; conditions: route intraperitoneal; procedure, shortened: as §1
P388 [29] = test: Antitumor activity against mouse P388 cells allografted in mouse assessed as increase in life span at 0.27 mg/kg/day, ip administered from day 1 to day 9 relative to untreated control; type: functional; conditions: route intraperitoneal; procedure, shortened: as §2
B16 [30] = test: Antitumor activity against mouse B16 cells allografted in B6D2F1 mouse assessed as increase in life span at 1.8 mg/kg/day, ip administered on day 5, 9 and 13 measured for 56 days relative to untreated control; type: functional; conditions: route intraperitoneal; procedure, shortened: as §1
B16 [31] = test: Antitumor activity against mouse B16 cells allografted in B6D2F1 mouse assessed as mean survival time at 3 mg/kg/day, ip administered on day 1, 5 and 9 (reference value: 20.0 days); type: functional; conditions: route intraperitoneal; procedure, shortened: as §1
B16 [32] = test: Antitumor activity against mouse B16 cells allografted in B6D2F1 mouse assessed as increase in life span at 3 mg/kg/day, ip administered on day 1, 5 and 9 measured for 56 days relative to untreated control; type: functional; conditions: route intraperitoneal; procedure, shortened: as §1
B16 [33] = test: Antitumor activity against mouse B16 cells allografted in B6D2F1 mouse assessed as mean survival time at 1.8 mg/kg/day, ip administered on day 1, 5 and 9 (reference value: 20.0 days); type: functional; conditions: route intraperitoneal; procedure, shortened: as §1
P388 [34] = test: Antitumor activity against mouse P388 cells allografted in mouse assessed as increase in life span at 9 mg/kg/day, ip after 1 day; type: functional; conditions: 24 h, route intraperitoneal; procedure, shortened: as §2
P388 [35] = test: Antitumor activity against mouse P388 cells allografted in mouse assessed as survival at 4 mg/kg/day after 1 day; type: functional, organism-based; procedure, shortened: as §4
B16 [36] = test: Antitumor activity against mouse B16 cells allografted in B6D2F1 mouse assessed as mean survival time at 0.648 mg/kg/day, ip administered on day 5, 9 and 13 (reference value: 20.0 days); type: functional; conditions: route intraperitoneal; procedure, shortened: as §1
B16 [37] = test: Antitumor activity against mouse B16 cells allografted in B6D2F1 mouse assessed as mean survival time at 0.648 mg/kg/day, ip administered on day 1, 5 and 9 (reference value: 20.0 days); type: functional; conditions: route intraperitoneal; procedure, shortened: as §1
P388 [38] = test: Antitumor activity against mouse P388 cells allografted in mouse assessed as increase in life span at 2.7 mg/kg/day, ip after 1 day; type: functional; conditions: 24 h, route intraperitoneal; procedure, shortened: as §2
B16 [39] = test: Antitumor activity against mouse B16 cells allografted in B6D2F1 mouse assessed as increase in life span at 1.08 mg/kg/day, ip administered on day 1, 5 and 9 measured for 56 days relative to untreated control; type: functional; conditions: route intraperitoneal; procedure, shortened: as §1

CC[C@]1(O)C[C@@H]2CN(CCc3c([nH]c4ccccc34)[C@@](C(=O)OC)(c3cc4c(cc3OC)N(C)[C@H]3[C@@](O)(C(=O)OC)[C@H](OC(C)=O)[C@]5(CC)C=CCN6CC[C@]43[C@@H]65)C2)C1.O=S(=O)(O)O [VINBLASTINE SULFATE]
LD50 [1]: 2.9 mg/kg | ILS at 0.389 mg/kg/day (B16 [2]): 60% | ILS at 0.389 mg/kg/day (B16 [3]): 12% | MST (B16 [4]): 27.5 days | inhibition in vivo at 0.35 mg/kg/day [5]: 54% | ILS at 4 mg/kg/day (P388 [6]): 95% | ILS at 1.8 mg/kg/day (B16 [7]): 92% | MTD [8]: 0.35 mg/kg/day | MST (B16 [9]): 25 days | TGI [10]: <25% | MST (B16 [11]): 32.5 days | ILS at 0.648 mg/kg/day (B16 [12]): 40% | ILS at 0.4 mg/kg/day (P388 [13]): 72% | MST (B16 [14]): 35.5 days | MTD [15]: 0.9 mg/kg/day | MTD at 24 h [16]: 9 mg/kg/day | ILS at 1.08 mg/kg/day (B16 [17]): 39% | ILS at 0.6 mg/kg/day (P388 [18]): > 263% | ILS at 0.9 mg/kg/day (P388 [19]): 109% | Activity (P388 [20]): inactive | TGI [21]: <25% | Activity (P388 [22]): inactive | ILS at 6 mg/kg/day (P388 [23]): 109% | ILS at 0.648 mg/kg/day (B16 [24]): 68% | MST (B16 [25]): 22.5 days | ILS at 3 mg/kg/day (B16 [26]): 62% | LD50 [27]: 10 mg/kg | MST (B16 [28]): 32 days | ILS at 0.27 mg/kg/day (P388 [29]): 131% | ILS at 1.8 mg/kg/day (B16 [30]): 25% | MST (B16 [31]): 40.5 days | ILS at 3 mg/kg/day (B16 [32]): 102% | MST (B16 [33]): 38.5 days | ILS at 9 mg/kg/day (P388 [34]): 127% | Activity (P388 [35]): inactive | MST (B16 [36]): 28 days | MST (B16 [37]): 33.5 days | ILS at 2.7 mg/kg/day (P388 [38]): 81% | ILS at 1.08 mg/kg/day (B16 [39]): 78%
